# Sampled rows, rich in hits. Any-hit rate of the full collection: about 1.3%.
# Calb biofilm kill: clotrimazole potentiators killing C. albicans biofilm, primary screen, 4-compound mixtures; C. albicans biofilm persisters + clotrimazole, fluorescence viability; primary screen in compound mixtures of four per well; inhibition, % at 7.6 µM; hit rate 0.02% among 120,000; AID 1242, 2008;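 active means inhibition above 30.3% in the primary screen of four-compound pools, then above 30% when the compound was retested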;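 further: compounds exposed to preformed 24 h biofilms for 48 h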
#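 Probe or stimulus – Clotrimazole 50 µg/mL co-treatment · System – C. albicans biofilms · Schedule – 24 h biofilm formation, then 48 h compound exposure, 37 °C · Evaluation – percent inhibition of biofilm viability · Technique – 2-h Alamar Blue fluorescence, 535/590 nm excitation/emission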
# S1P4 agonist: S1P4 receptor agonists, primary screen, cell-based | S1P4-expressing cell line, agonist reporter assay | activation, % at 4.98 µM | hit rate 0.35% among 220,000 | AID 1509, 2009; in the data active means activation above about 11%
# S1P3 antag: S1P3 receptor antagonists, primary screen, cell-based. Sphingosine 1-phosphate receptor 3 (Homo sapiens), Q99500. CHO S1P3 NFAT-BLA reporter, FRET fluorescence, antagonist mode. inhibition, % at 4.98 µM. hit rate 0.27% among 170,000;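 active means inhibition above the plate cutoff, the mean inhibition of test wells on that plate plus 3 SD, cut at about 28% in these data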;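 further: cells challenged with S1P at its EC80 of 0.8 µM; blue over green emission ratio from cleaved BLA substrate after 4 h stimulation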
# Target sequence (Q99500 whole entry, looked up): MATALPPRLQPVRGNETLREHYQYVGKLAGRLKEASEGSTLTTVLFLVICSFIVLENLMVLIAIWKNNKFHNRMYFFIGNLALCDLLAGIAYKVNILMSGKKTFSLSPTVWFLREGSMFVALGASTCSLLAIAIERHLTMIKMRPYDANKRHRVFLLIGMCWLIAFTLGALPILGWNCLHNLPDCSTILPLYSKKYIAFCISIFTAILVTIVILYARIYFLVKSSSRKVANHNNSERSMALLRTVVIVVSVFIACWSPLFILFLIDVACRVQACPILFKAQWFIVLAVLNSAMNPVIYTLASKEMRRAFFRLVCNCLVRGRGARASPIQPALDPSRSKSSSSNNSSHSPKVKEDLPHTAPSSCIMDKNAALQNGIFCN
# Tb hexokinase: Trypanosoma brucei hexokinase 1 inhibitors, primary screen, biochemical, G6PDH-coupled NADH absorbance, MLSCN library. hexokinase 1 [Trypanosoma brucei]. recombinant TbHK1, G6PDH-coupled NADH A340. inhibition, % at 10 µM. hit rate 0.11% among 220,000. AID 1430, 2008;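 active means inhibition of 50% or more in the single-dose primary screen; inactive means inhibition below 50%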
# Dynein cargo inh: inhibitors of GR-EGFP nuclear translocation, primary screen, dynein cargo transport inhibitor project, imaging, high-content, 3617.4 mouse cells | test concentration mostly 20 µM; stimulated with dexamethasone, 1 µM; active compounds read low | z-score, hits read low | hit rate 0.47% among 220,000;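 active means plate z-score of nuclear minus cytoplasmic receptor signal below a set negative limit, without overly bright fluorescence or cell loss, cut at about -3.5 in these data, passing the limit was not always enough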;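 further: z-score of nuclear minus cytoplasmic ring GR-EGFP intensity difference per well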
#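 Also added: dexamethasone, 1.0 µM final. Medium: tet-free, stripped-serum medium. Detection: fixed, Hoechst-stained cells imaged at 10x for EGFP. Read-out: nuclear-to-cytoplasmic GR-EGFP distribution per well. Times: induction 48 h, compound 1 h, agonist 30 min.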
# S1P4 antagonist: S1P4 receptor antagonists, primary screen, cell-based. S1P4-expressing cells, antagonist mode, reporter read-out. Sphingosine 1-phosphate receptor 4 (Homo sapiens), O95977. inhibition, % at 4.98 µM. AID 1510, 2009. hit rate 0.26% among 220,000; in the data active means inhibition above about 29%
# S1P4 agonist cf: S1P4 receptor agonists, retest, confirmation, cell-based, high throughput | AID 1523, 2009 | activation, % at 4.98 µM | hit rate 7% among 740 | shares compounds with S1P4 agonist | S1P4 agonist cell-based reporter assay; in the data active means activation above about 12%
# S1P1 agonist: S1P1 receptor agonists, human, counter-screen for S1P4 agonist project, cell-based; shares compounds with S1P4 agonist; AID 1563, 2009; S1P1 agonist cell-based assay, activation; activation, % at 4.98 µM; hit rate 4% among 740; in the data active means activation above about 21%
# S1P4 antag conf: S1P4 receptor antagonists, human, confirmation, cell-based; shares compounds with S1P4 antagonist; S1P4-expressing cell line, antagonist mode, reporter read-out; inhibition, % at 4.98 µM; hit rate 71% among 520; AID 1524, 2009; in the data active means inhibition above about 30%
# S1P1 antag: S1P1 receptor antagonists, human, counter-screen for S1P4 antagonist project, cell-based; AID 1564, 2009; hit rate 37% among 520; cell-based S1P1 antagonist counterscreen, inhibition; inhibition, % at 4.98 µM; shares compounds with S1P4 antagonist; in the data active means inhibition above about 40%;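 further: receptor stimulated with S1P near its EC80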
# Hits are given with their value; i = inactive; nt = no result shown.
SMILES,Calb biofilm kill,S1P4 agonist,S1P3 antag,Tb hexokinase,Dynein cargo inh,S1P4 antagonist,S1P4 antag conf,S1P1 antag,others
COc1ccc(CN(C(=O)c2oc3ccccc3c2C)C2CCS(=O)(=O)C2)cc1OC (stereo not given),nt,i,i,i,i,32,i,i,
C(=N\n1cnnc1)/c1ccc2c(c1)OCO2,nt,i,i,i,i,31,i,i,
CN(C)/C=C1\C(=O)ON=C1c1ccccc1,i,i,i,i,i,i,nt,nt,
Cc1ccc(C2=Nc3ccc(Br)cc3C(c3ccncc3)=NN2)cc1,i,i,i,i,i,i,nt,nt,
CCOC(=O)C1C(=O)N(C(=O)c2ccc(OC)cc2)CC1c1ccccc1 (stereo not given),nt,i,i,i,i,i,nt,nt,
CC(C)c1c(O)c2c(n(-c3ccccc3)c1=O)CCCC2,i,i,i,i,i,i,nt,nt,
O=C(Nc1cccc2ccccc12)/C(Cl)=C/c1ccccc1,nt,i,nt,i,i,61,68,i,
O=C(Nc1ccc(F)cc1)/C(Cl)=C/c1ccccc1,i,i,i,i,i,i,nt,nt,
CC(=O)Nc1cccc(C(=O)/C=C/c2ccc(C)cc2)c1,i,i,i,i,i,45,55,i,
O=C(c1cnn2c(C(F)F)cc(-c3ccccc3)nc12)N1CCN2CCCC2C1 (stereo not given),nt,i,i,i,i,35,i,i,
CCCCCC(=O)N/N=C/c1ccc([N+](=O)[O-])o1,nt,i,nt,i,i,i,nt,nt,
COc1ccccc1C1c2[nH]c3ccccc3c2CCN1Cc1ccc(NC(C)=O)s1 (stereo not given),i,i,i,i,i,i,nt,nt,
CCCn1c(NC(=O)c2ccccc2)nc2ccccc21,nt,i,i,i,i,29,i,i,
O=C(O)c1ccc2c3c(cccc13)C(=O)N(c1ccccc1)C2=O,i,i,i,i,i,i,nt,nt,
Cc1ccc(S(=O)(=O)N2CCSC2=Nc2ccccc2)cc1,i,i,i,i,i,i,nt,nt,
CCc1cc(=O)oc2c(CN3CCCC3)c(O)c(Cl)cc12,nt,i,nt,i,i,i,nt,nt,
CCOC(=O)Cn1nc(C)c(NC(=O)COc2ccc([N+](=O)[O-])cc2)c1C,i,i,i,i,i,i,nt,nt,
Clc1ccc(C(c2nnnn2C2CCCC2)N2CCN(Cc3ccncc3)CC2)cc1 (stereo not given),nt,i,i,i,i,i,nt,nt,
O=C(CSc1nc2ccccc2c(=O)n1CCCO)NCc1ccccc1,nt,i,i,i,i,i,nt,nt,
CN1Cc2c(N3CCOCC3)nc3sc(C(=O)c4ccc(Br)cc4)c(N)c3c2CC1(C)C,i,i,i,i,i,43,57,58,
Cc1ccc(C(=O)Nc2nc3ccccc3n2CCN2CCCC2)cc1,nt,i,i,i,i,31,i,i,
Nc1cc2c(cc1C(=O)c1cccc(Br)c1)OCCO2,i,i,i,i,i,i,nt,nt,
Cc1ccc(-n2c(=O)c(C#N)cc3c(=O)n4ccccc4nc32)cc1,i,i,i,i,i,i,nt,nt,
Cc1cc(C)cc(NC(=O)c2ccc([N+](=O)[O-])o2)c1,i,i,i,i,i,63,89,i,
Cc1c(O)ccc(NC(=O)/C=C/c2ccccc2)c1C,i,i,i,i,i,57,61,i,
SMILES,Calb biofilm kill,S1P4 agonist,S1P3 antag,Tb hexokinase,Dynein cargo inh,S1P4 antagonist,S1P4 antag conf,S1P1 antag,others
COc1ccc(CCNC(=O)c2nnn(-c3cc(C)cc(C)c3)c2N)cc1OC,nt,i,nt,i,i,i,nt,nt,
Cc1ccc(NC(=O)C(=O)NCC2CCCO2)cc1 (stereo not given),i,i,i,i,i,79,i,i,
CCn1c(=O)c2cc(C(=O)N(C)c3ccc(OC)cc3OC)sc2c2ccccc21,i,i,i,i,i,i,nt,nt,
COc1cc(OC)cc(N2C(=O)CSCC2=O)c1,i,i,i,i,i,i,nt,nt,
Cc1n[nH]c(C)c1N1C(=O)c2cccc3c(Br)ccc(c23)C1=O,i,i,nt,i,i,70,79,93,
Cc1cc(NC(=O)c2ccc([N+](=O)[O-])o2)ccc1NC(=O)c1ccco1,i,i,i,i,i,90,107,58,
Cc1nnc(SCCn2c(N3CCCCC3)nc3c2c(=O)n(C)c(=O)n3C)s1,nt,i,i,i,i,i,nt,nt,
COc1ccc(C(=O)Nc2cccc(-c3nc4ncccc4o3)c2C)cc1,nt,i,nt,i,i,33,i,i,
Clc1ccc2nc(N3CCNCC3)nc(-c3ccccc3)c2c1,nt,20,nt,i,i,30,39,i,S1P4 agonist cf=13;S1P1 agonist=i
CCCN1C(=O)/C(=C/c2ccc(OCC(=O)OCC)cc2)NC1=S,i,i,i,i,i,30,i,i,
O=C1C(Cl)=C(Nc2ccc(O)cc2)C(=O)c2ccccc21,i,14,i,i,i,90,105,65,S1P4 agonist cf=i;S1P1 agonist=i
CC(Oc1ccc(Cl)cc1)C(=O)NNC(=S)NC(=O)c1ccco1 (stereo not given),i,i,i,i,i,i,nt,nt,
CC(=O)Oc1ccc2cc(-c3nc4ccccc4n3C)c(=O)oc2c1,nt,30,i,i,i,36,37,i,S1P4 agonist cf=15;S1P1 agonist=i
N#C/C(=C\c1ccccn1)c1nc2ccccc2s1,i,i,i,i,i,74,36,43,
COc1cc([N+](=O)[O-])cc(/C=N/NC(=O)Cn2nccc2C)c1O,i,i,i,i,i,i,nt,nt,
COCCCN1C(=O)c2ccc(C(=O)OCC(=O)N(C)c3ccccc3)cc2C1=O,i,i,i,i,i,i,nt,nt,
Cc1ccc(NC(=O)/C(C#N)=N/Nc2ccc(C(=O)O)cc2)c(C)c1,i,i,i,i,i,i,nt,nt,
CC(NC(=O)c1cccc(Cn2cc([N+](=O)[O-])cn2)c1)c1ccc(C(C)(C)C)cc1 (stereo not given),nt,i,nt,i,i,76,i,i,
CCOC(=O)C(=O)Nc1ccc(F)cc1,nt,i,nt,i,i,i,nt,nt,
